According to ChEMBL document CHEMBL4325864, “Discovery of new potent protein arginine methyltransferase 5 (PRMT5) inhibitors by assembly of key pharmacophores from known inhibitors” (Bioorg Med Chem Lett, 2018):

Assays:
[1] = target: PRMT5/MEP50 complex (Homo sapiens, UniProt O14744); assay: Inhibition of recombinant human N-terminal FLAG-tagged PRMT5 (2 to end residues) /human N-terminal His-tagged MEP50 (2 to end residues) expressed in HEK293F cells pretreated for 15 mins followed by substrate and [3H]-SAM addition measured after 60 mins by scintillation proximity assay; assay type: cell-based
Sequence of PRMT5/MEP50 complex (O14744 whole entry): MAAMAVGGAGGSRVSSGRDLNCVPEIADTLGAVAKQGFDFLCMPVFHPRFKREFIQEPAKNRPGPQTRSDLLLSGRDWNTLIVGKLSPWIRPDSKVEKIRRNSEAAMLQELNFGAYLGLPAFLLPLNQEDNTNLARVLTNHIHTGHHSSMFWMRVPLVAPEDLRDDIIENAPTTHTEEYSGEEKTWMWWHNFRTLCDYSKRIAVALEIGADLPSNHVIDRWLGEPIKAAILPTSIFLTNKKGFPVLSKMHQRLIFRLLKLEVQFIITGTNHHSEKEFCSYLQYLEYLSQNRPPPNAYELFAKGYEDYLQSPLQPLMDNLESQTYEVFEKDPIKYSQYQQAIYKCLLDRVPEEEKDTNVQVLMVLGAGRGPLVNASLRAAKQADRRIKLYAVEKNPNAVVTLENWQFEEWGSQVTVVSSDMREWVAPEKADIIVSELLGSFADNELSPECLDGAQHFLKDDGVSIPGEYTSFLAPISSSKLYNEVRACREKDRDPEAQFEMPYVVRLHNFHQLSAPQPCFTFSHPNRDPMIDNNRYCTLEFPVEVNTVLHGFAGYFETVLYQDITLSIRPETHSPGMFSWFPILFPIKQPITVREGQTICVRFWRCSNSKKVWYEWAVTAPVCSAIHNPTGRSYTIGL
Sequence of PRMT5/MEP50 complex (Q9BQA1 whole entry, further chain): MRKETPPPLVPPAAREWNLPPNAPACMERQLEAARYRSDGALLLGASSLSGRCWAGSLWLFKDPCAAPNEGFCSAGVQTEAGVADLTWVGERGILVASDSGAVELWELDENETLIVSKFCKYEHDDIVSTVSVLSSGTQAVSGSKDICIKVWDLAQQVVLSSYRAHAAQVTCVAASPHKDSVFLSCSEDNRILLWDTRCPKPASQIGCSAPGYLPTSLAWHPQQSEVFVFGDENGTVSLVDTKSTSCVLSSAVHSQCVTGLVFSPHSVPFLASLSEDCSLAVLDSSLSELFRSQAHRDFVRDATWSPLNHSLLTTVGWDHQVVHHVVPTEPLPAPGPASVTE
In short: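 PRMT5 enzymatic inhibition measured by radiometric scintillation proximity assay; IC50 determined.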

[2] = target: T1, Protein arginine N-methyltransferase 5 (Homo sapiens, UniProt O14744); assay: Inhibition of PRMT5 in human KARPAS422 cells assessed as decrease in symmetric arginine dimethylation of SmD3 after 4 days by Western blot analysis; assay type: cell-based; conditions: in the assay text read “after 72 h” for “after 4 days”
T1 sequence (O14744 whole entry): as the sequence (O14744 whole entry) above
In short: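 KARPAS-422 and SU-DHL-4 cells treated across a concentration range; symmetric arginine dimethylation of SmD3 detected by Western blot with symmetric dimethyl arginine (SDMA) antibody.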

[3] = target: T1, Protein arginine N-methyltransferase 5; assay: Inhibition of PRMT5 (unknown origin)
[4] = target: T1, Protein arginine N-methyltransferase 5; assay: Inhibition of full-length N-terminal FLAG-tagged PRMT5 (unknown origin) (1 to 637 residues) expressed in baculovirus infected Sf9 insect cells using histone H4 as peptide after 5 hrs in presence of [H3]AdoMet by scintillation proximity assay

Row | IC50 [1] | Compound | further results
1 | > 100 µM | COc1ccc(NC(=O)CCN2CCc3ccccc3C2)cc1 | –
2 | – | O=C(NC[C@H](O)CN1CCc2ccccc2C1)c1cc(NC2COC2)ncn1 | inhibition [2]: Dose-dependent effect
3 | 63 µM | O=C(CCN1CCc2ccccc2C1)Nc1cccc(OC(F)(F)F)c1 | –
4 | – | O=C(NC[C@H]1C[C@@H]2CC[N@@]1C[C@@H]2CN1CCC(Cc2ccccc2)CC1)c1ccc2c(c1)OCO2 | IC50 [3]: 1.5 µM
5 | > 100 µM | O=C(CCN1CCc2ccccc2C1)Nc1ccccc1 | –
6 | 31.6 µM | COC(=O)c1ccccc1NC(=O)CCN1CCc2ccccc2C1 | –
7 | 18.1 µM | O=C(CCN1CCc2ccccc2C1)Nc1cccc(Br)c1 | –
8 | > 100 µM | Cc1ccc(NC(=O)CCN2CCc3ccccc3C2)cc1 | –
9 | 87.9 µM | COC(=O)c1ccccc1NC(=O)CCCN1CCc2ccccc2C1 | –
10 | 69.9 µM | O=C(CCN1CCc2ccccc2C1)Nc1nccc(C(F)(F)F)n1 | –
11 | 45.9 µM | O=C(CCN1CCc2ccccc2C1)Nc1cccc(F)c1 | –
12 | > 100 µM | CCOC(=O)c1ccc(NC(=O)CCN2CCc3ccccc3C2)cc1 | –
13 | – | Nc1ncnc2c1ncn2[C@@H]1O[C@H](C[C@@H](N)CC[C@H](N)C(=O)O)[C@@H](O)[C@H]1O [SINEFUNGIN] | IC50 [4]: 8.6 µM
14 | 25.6 µM | N#Cc1ccccc1NC(=O)CCN1CCc2ccccc2C1 | –
